Measurements from ChEMBL document CHEMBL3232843, “Novel pyrrolidine diketopiperazines selectively inhibit melanoma cells via induction of late-onset apoptosis” (J Med Chem, 2014).
Calls of active or inactive are those of the source. No cut-off for these calls is given here.

Key:
[1] = Cytotoxicity against CHOK1 cells after 72 hrs by CellTiter-Glo luminescence assay; assay type: cell-based; details: Cricetulus griseus, CHO-K1, 72 h
How it was run: (§1)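 1250 cells per well in serum-free medium (F12 for CHO-K1 and A549, DMEM for M14). Compounds given as 10-point 1:3 serial dilutions from a 300 µM stock, plus a gefitinib control. Incubated 72 h at 37 °C, 5% CO2. CellTiter-Glo added for 15 min at room temperature, then luminescence read. Viability normalized to media-only wells (0%) and 1% DMSO wells (100%). Run in triplicate.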

A549 [2] = experiment: Cytotoxicity against human A549 cells after 72 hrs by CellTiter-Glo luminescence assay; assay type: functional, cell-based; details: A549, 72 h; how it was run: as §1
A549 [3] = experiment: Selectivity ratio of IC50 for human M14 cells over IC50 for human A549 cells; assay type: functional
How it was run: (§2)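 Ratio of 72 h CellTiter-Glo IC50 values between the stated cell lines. Each IC50 comes from a 10-point 1:3 dose–response series and is the mean of three experiments ± standard deviation.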

CHO-K1 = experiment: Selectivity ratio of IC50 for human M14 cells over IC50 for CHOK1 cells; assay type: functional; how it was run: as §2
M14 [4] = experiment: Cytotoxicity against human M14 cells after 72 hrs by CellTiter-Glo luminescence assay; assay type: functional, cell-based; details: for IC50: M14, 72 h; how it was run: as §1
M14 [5] = experiment: Cytotoxicity against human M14 cells assessed as cell viability at 100 uM after 4 hrs by CellTiter-Glo luminescence assay; assay type: functional, cell-based
How it was run: (§3)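 M14 cells, 1250 per well, in serum-free DMEM. Compounds given in 10-point 1:3 dilution series starting at 100 µM; controls were gefitinib, doxorubicin and ionomycin. Incubated at 37 °C, 5% CO2. CellTiter-Glo luminescence read at 4, 24, 48 and 72 h. Viability normalized to media-only wells and 1% DMSO-treated wells.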

[6] = (§4) Cytotoxicity against mouse B16F10 cells expressing p53 mutant after 48 hrs by hexosaminidase assay; assay type: functional, cell-based; details: B16-F10, 48 h
How it was run: (§5)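 SK-MEL-28 or B16/F10 cells plated in 96-well plates, grown overnight, then treated with 0–50 µM compound for 48 h. Cells washed with PBS, given hexosaminidase substrate for 30 min at 37 °C, then developer. Absorbance read at 405 nm. Percent viability = treated/control absorbance × 100.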

B16-F10 = experiment: as §4; assay type: functional, cell-based; how it was run: as §5
M14 [7] = experiment: Induction of apoptosis human M14 cells assessed as caspase activity at 100 uM after 24 hrs using DEVD peptide as substrate by ApoTox-Glo triplex assay relative to control; assay type: functional
How it was run: (§6)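 M14 #5 cells, 1250 per well in serum-free DMEM, pre-incubated 4 h at 37 °C, 5% CO2. Compounds added as 1:3 serial dilutions; incubated 4, 24, 48 and 72 h. Per time point, a reagent containing 400 µM GF-AFC (live-cell protease) and 400 µM bis-AAF-R110 (dead-cell protease) was added for 30 min at 37 °C, then fluorescence was read. Caspase-Glo 3/7 was added next, 30 min at room temperature, then luminescence.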

M14 [8] = experiment: Cytotoxicity against human M14 cells assessed as cell viability at 100 uM after 48 hrs by CellTiter-Glo luminescence assay; assay type: functional, cell-based; how it was run: as §3
M14 [9] = experiment: Cytotoxicity against human M14 cells assessed as cell viability after 48 hrs using GF-AFC as substrate by ApoTox-Glo triplex assay; assay type: functional, cell-based
How it was run: (§7)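 M14 cells, 1250 per well, in serum-free DMEM, settled 4 h, then given 1:3 serial dilutions. Ionomycin, terfenadine and panobinostat were the controls. Incubated 4, 24, 48 or 72 h at 37 °C. A reagent containing 400 µM GF-AFC (live-cell protease, ex 400/em 505 nm) and 400 µM bis-AAF-R110 (dead-cell protease, ex 485/em 520 nm) was applied for 30 min at 37 °C. Caspase-Glo 3/7 (DEVD) luminescence was then read after 30 min at room temperature.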

M14 [10] = experiment: Cytotoxicity against human M14 cells assessed as cell viability after 48 hrs using bis-AAF-R110 as substrate by ApoTox-Glo triplex assay; assay type: functional, cell-based; how it was run: as §7
SK-MEL-28 [11] = experiment: Cytotoxicity against human SK-MEL-28 cells expressing B-raf V600E mutant at 10 uM after 48 hrs by hexosaminidase assay; assay type: functional; details: SK-MEL-28, 48 h; how it was run: as §5
[12] = target: Histone deacetylase 2 (Homo sapiens) (UniProt Q92769); experiment: Inhibition of HDAC2 (unknown origin) up to 100 uM
Sequence of Histone deacetylase 2 (Homo sapiens) (Q92769 whole entry): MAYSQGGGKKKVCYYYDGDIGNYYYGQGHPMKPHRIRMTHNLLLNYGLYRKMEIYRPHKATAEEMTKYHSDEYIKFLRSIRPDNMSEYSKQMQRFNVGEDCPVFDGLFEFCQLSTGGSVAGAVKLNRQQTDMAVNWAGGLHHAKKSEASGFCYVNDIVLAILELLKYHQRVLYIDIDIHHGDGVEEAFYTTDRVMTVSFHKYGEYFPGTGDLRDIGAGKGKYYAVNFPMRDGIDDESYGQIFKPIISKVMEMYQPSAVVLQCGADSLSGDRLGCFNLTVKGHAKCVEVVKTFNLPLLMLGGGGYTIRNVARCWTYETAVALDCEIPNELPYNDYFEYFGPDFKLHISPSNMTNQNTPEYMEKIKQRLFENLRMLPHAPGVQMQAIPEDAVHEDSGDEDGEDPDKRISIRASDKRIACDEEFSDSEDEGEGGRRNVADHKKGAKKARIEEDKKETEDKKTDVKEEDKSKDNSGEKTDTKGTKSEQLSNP

[13] = target: Histone deacetylase 1 (Homo sapiens) (UniProt Q13547); experiment: Inhibition of HDAC1 (unknown origin) up to 100 uM
Sequence of Histone deacetylase 1 (Homo sapiens) (Q13547 whole entry): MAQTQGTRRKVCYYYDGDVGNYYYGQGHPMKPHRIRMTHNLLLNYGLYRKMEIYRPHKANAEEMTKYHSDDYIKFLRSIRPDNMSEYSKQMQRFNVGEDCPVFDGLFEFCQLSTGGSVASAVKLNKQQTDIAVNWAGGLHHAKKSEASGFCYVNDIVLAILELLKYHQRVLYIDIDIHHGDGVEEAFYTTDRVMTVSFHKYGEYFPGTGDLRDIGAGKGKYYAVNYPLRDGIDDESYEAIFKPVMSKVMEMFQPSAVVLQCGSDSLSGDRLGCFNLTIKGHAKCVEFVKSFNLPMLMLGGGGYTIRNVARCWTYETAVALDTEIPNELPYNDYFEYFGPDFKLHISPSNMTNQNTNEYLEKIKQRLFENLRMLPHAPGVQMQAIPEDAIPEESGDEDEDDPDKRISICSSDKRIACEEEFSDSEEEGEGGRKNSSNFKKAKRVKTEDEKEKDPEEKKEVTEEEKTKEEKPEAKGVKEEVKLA

[14] = Cytotoxicity against mouse B16F10 cells expressing p53 mutant at 10 uM after 48 hrs by hexosaminidase assay; assay type: functional; details: B16-F10, 48 h; how it was run: as §5
[15] = target: T1, Protein deacetylase HDAC6 (Homo sapiens) (UniProt Q9UBN7); experiment: Inhibition of HDAC6 (unknown origin) up to 100 uM
T1 sequence (whole entry): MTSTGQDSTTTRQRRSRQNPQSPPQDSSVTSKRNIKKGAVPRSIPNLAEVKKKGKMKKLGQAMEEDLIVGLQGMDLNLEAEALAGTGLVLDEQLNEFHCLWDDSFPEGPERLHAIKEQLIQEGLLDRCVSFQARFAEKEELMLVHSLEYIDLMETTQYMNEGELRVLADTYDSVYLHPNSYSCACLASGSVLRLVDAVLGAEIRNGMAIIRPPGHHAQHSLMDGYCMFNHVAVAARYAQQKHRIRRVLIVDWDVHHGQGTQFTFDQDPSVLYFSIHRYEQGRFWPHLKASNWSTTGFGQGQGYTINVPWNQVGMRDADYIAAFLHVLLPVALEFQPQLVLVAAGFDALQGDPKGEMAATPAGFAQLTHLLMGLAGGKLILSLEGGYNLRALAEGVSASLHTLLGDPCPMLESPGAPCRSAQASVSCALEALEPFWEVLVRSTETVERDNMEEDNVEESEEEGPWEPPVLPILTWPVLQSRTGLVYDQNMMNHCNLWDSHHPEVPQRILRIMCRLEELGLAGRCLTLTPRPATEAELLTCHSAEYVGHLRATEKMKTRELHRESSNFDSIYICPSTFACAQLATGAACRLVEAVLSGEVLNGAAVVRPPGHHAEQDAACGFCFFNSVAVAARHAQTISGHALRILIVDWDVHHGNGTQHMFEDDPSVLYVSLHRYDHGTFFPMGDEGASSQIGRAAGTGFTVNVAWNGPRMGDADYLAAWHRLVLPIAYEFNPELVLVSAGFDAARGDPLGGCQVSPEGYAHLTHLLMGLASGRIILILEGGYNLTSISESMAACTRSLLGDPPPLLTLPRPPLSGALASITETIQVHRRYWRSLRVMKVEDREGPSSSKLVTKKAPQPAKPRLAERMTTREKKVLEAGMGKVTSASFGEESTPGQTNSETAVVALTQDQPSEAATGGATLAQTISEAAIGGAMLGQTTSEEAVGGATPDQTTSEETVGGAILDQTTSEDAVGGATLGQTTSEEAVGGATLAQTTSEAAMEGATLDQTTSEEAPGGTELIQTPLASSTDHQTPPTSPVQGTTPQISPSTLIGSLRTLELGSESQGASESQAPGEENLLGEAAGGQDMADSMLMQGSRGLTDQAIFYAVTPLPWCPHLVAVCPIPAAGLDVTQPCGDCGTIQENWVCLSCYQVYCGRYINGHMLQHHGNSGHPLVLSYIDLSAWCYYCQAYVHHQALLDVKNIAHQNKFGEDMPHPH

M14 [16] = experiment: Cytotoxicity against human M14 cells assessed as cell viability at 100 uM after 4 hrs using GF-AFC as substrate by ApoTox-Glo triplex assay; assay type: functional, cell-based; how it was run: as §7
M14 [17] = experiment: Induction of apoptosis human M14 cells assessed as caspase activity at 100 uM after 48 hrs using DEVD peptide as substrate by ApoTox-Glo triplex assay relative to control; assay type: functional; how it was run: as §6
SK-MEL-28 [18] = experiment: Cytotoxicity against human SK-MEL-28 cells expressing B-raf V600E mutant after 48 hrs by hexosaminidase assay; assay type: functional, cell-based; how it was run: as §5
M14 [19] = experiment: Cytotoxicity against human M14 cells assessed as cell viability at 100 uM after 24 hrs by CellTiter-Glo luminescence assay; assay type: functional, cell-based; how it was run: as §3
M14 [20] = experiment: Induction of apoptosis human M14 cells assessed as caspase activity at 100 uM after 72 hrs using DEVD peptide as substrate by ApoTox-Glo triplex assay; assay type: functional, cell-based; how it was run: as §7
M14 [21] = experiment: Induction of apoptosis human M14 cells assessed as caspase activity at 100 uM after 4 hrs using DEVD peptide as substrate by ApoTox-Glo triplex assay; assay type: functional, cell-based; how it was run: as §7
M14 [22] = experiment: Cytotoxicity against human M14 cells assessed as cell viability at 100 uM after 4 hrs using bis-AAF-R110 as substrate by ApoTox-Glo triplex assay; assay type: functional, cell-based; how it was run: as §7

Q: For CCC[C@H]1CNC(=O)C(=O)N1C[C@@H]1CCCN1C[C@@H](CC1CCCCC1)N1C[C@H](Cc2ccc(O)cc2)N(CCc2ccccc2)C(=O)C1=O, which IC50 [1] is on record?
A: > 100 µM

Q: And the IC50 (A549 [2])?
A: 52 µM

Q: And the “Ratio IC50” value (A549 [3])?
A: 5

Q: And the “Ratio IC50” value (CHO-K1)?
A: >10

Q: What about the IC50 (M14 [4]) of the same compound?
A: 8.8 µM

Q: For O=C1NC[C@H](Cc2ccccc2)N(C[C@@H]2CCCN2C[C@@H](CC2CCCCC2)N2C[C@H](Cc3ccc(O)cc3)N(CCc3ccccc3)C(=O)C2=O)C1=O, which IC50 [1] is on record?
A: > 100 µM

Q: What about the Activity (M14 [5]) of the same compound?
A: inactive

Q: And the IC50 [6]?
A: 2.7 µM

Q: What about the inhibition (B16-F10) of the same compound?
A: Dose-dependent effect

Q: What about the Activity (M14 [7]) of the same compound?
A: 550%

Q: What about the Activity (M14 [8]) of the same compound?
A: Active

Q: And the Activity (M14 [9])?
A: Dose-dependent effect

Q: And the IC50 (A549 [2])?
A: > 100 µM

Q: What about the Activity (M14 [10]) of the same compound?
A: Dose-dependent effect

Q: What about the inhibition at 10 µM (SK-MEL-28 [11]) of the same compound?
A: 100%

Q: And the inhibition [12]?
A: inactive

Q: And the inhibition [13]?
A: inactive

Q: What about the inhibition at 10 µM [14] of the same compound?
A: 100%

Q: And the inhibition [15]?
A: inactive

Q: And the Activity (M14 [16])?
A: inactive

Q: What about the inhibition (M14 [4]) of the same compound?
A: Dose-dependent effect

Q: What about the IC50 (M14 [4]) of the same compound?
A: 3.6 µM

Q: What about the Activity (M14 [17]) of the same compound?
A: 400%

Q: What about the inhibition (SK-MEL-28 [18]) of the same compound?
A: Dose-dependent effect

Q: And the IC50 (SK-MEL-28 [18]; SK-MEL-28, 48 h)?
A: 0.56 µM

Q: And the Activity (M14 [19])?
A: Active

Q: What about the Activity (M14 [20]) of the same compound?
A: inactive

Q: What about the Activity (M14 [21]) of the same compound?
A: inactive

Q: What about the Activity (M14 [22]) of the same compound?
A: inactive
